In ChEMBL document CHEMBL3407360, “Proteasome inhibitors with pyrazole scaffolds from structure-based virtual screening” (J Med Chem, 2015) one finds inhibition and IC50 data, which are given here for one compound.

Calls of active or inactive are those of the source. No cut-off for these calls is given here.

The species entered for assay [1] is Homo sapiens. Nature of the assay: Inhibition of human 20S proteasome beta1i chymotrypsin-like activity using Ac-PAL-AMC as substrate preincubated for 30 mins before substrate addition measured over 90 mins by fluorescence assay. In short, it runs like this:
(§1)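 Purified human 20S proteasome (CP or IP, 0.5 µg/mL) was preincubated with compound for 30 min at room temperature in 20 mM Tris-HCl, 0.5 mM EDTA, 0.035% SDS. Substrates were Ac-nLPnLD-AMC 100 µM for β1, Ac-PAL-AMC 100 µM for β1i, and Boc-LRR-AMC 200 µM for β2/β2i. AMC release was followed 90 min at room temperature, ex 360/em 460 nm.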

The target of assay [2] is T1, Proteasome component C5 (Homo sapiens) (UniProt P20618).
T1 sequence (whole entry): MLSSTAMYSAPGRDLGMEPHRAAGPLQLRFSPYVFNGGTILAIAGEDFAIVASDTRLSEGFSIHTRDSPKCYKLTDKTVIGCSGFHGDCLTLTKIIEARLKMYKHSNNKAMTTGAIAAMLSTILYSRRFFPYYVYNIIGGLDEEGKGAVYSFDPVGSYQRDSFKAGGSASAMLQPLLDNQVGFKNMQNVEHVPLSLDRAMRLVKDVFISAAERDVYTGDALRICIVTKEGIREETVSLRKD
Briefly: Inhibition of human 20S proteasome beta1 caspase-like activity using Ac-nLPnLD-AMC as substrate preincubated for 30 mins before substrate addition measured over 90 mins by fluorescence assay. In short, it runs like this:
as §1

Assay [3] concerns the target Proteasome Macropain subunit (Homo sapiens) (UniProt P49721). Briefly: Inhibition of human 20S proteasome beta2 trypsin-like activity using Boc-LRR-AMC as substrate preincubated for 30 mins before substrate addition measured over 90 mins by fluorescence assay. In short, it runs like this: as §1
Assay [4] is filed under the species Homo sapiens. Nature of the assay: Inhibition of human 20S proteasome beta2i trypsin-like activity using Boc-LRR-AMC as substrate preincubated for 30 mins before substrate addition measured over 90 mins by fluorescence assay. In short, it runs like this: as §1
A further assay deals with NCI-H358. Briefly: Cytotoxicity against human NCI-H358 cells after 72 hrs. Format: functional, cell-based. To be noted: NCI-H358, 72 h. In short, it runs like this: (§2)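 Adherent lines, growing in log phase in DMEM or RPMI 1640 with 10% FBS, were plated at 7,000–10,000 cells/well. Compound was added 24 h later at the final concentration. Viability was measured after 72 h by CellTiter Glo luminescence or CellTiter 96 Aqueous One absorbance.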

The nature of assay [5]: Cytotoxicity against human H23 cells after 72 hrs. Type of assay: functional, cell-based. Conditions: NCI-H23, 72 h. In short, it runs like this: as §2
Assay [6] relates to RPMI-8226. Briefly: Inhibition of 20S proteasome chymotrypsin-like in human RPMI8226 cell extracts using Suc-LLVY-AMC as substrate preincubated at 1 to 10 uM for 30 mins before substrate addition by fluorescence assay. Format: cell-free. A digest of the protocol:
(§3)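 Cytosolic extracts of RPMI 8226 cells served as the proteasome source in place of purified enzyme. Extracts were preincubated with compound, and hydrolysis of Suc-LLVY-AMC (CT-L), Z-LLE-AMC (C-L) or Boc-LRR-AMC (T-L) was read by AMC fluorescence at ex 360/em 460 nm.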

Assay [7] has as its system RPMI-8226. Briefly: Inhibition of 20S proteasome caspase-like in human RPMI8226 cell extracts using Z-LLE-AMC as substrate preincubated at 1 to 10 uM for 30 mins before substrate addition by fluorescence assay. Format: cell-free. In short, it runs like this: as §3
Assay [8] concerns RPMI-8226. Briefly: Inhibition of 20S proteasome trypsin-like in human RPMI8226 cell extracts using Boc-LRR-AMC as substrate preincubated at 1 to 10 uM for 30 mins before substrate addition by fluorescence assay. Format: cell-free. A digest of the protocol: as §3
The target in assay [9] is T2, Proteasome Macropain subunit MB1 (Homo sapiens) (UniProt P28074).
T2 sequence (whole entry): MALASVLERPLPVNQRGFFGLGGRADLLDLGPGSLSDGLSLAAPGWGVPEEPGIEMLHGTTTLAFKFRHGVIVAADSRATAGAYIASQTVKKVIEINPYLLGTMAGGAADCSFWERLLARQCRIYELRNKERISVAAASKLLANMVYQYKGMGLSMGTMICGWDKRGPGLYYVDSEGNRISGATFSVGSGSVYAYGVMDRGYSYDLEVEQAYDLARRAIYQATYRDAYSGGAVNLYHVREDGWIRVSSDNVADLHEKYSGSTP
Nature of the assay: Inhibition of human 20S proteasome beta5 chymotrypsin-like activity using Ac-WLA-AMC as substrate preincubated for 30 mins before substrate addition measured over 90 mins by fluorescence assay.

For assay [10], the species on record is Homo sapiens. Briefly: Inhibition of human 20S proteasome beta5i chymotrypsin-like activity using Ac-ANW-AMC as substrate preincubated for 30 mins before substrate addition measured over 90 mins by fluorescence assay.

Proteasome Macropain subunit (Homo sapiens), sequence (P49721 whole entry): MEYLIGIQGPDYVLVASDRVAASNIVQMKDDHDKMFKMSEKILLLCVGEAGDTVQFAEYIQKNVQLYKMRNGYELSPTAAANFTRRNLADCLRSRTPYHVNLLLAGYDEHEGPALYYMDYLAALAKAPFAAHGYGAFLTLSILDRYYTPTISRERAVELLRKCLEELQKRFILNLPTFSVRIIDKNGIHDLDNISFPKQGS

One may read the IC50 as the midpoint of a concentration-inhibition curve. Consider `Cc1ccc(OS(=O)(=O)c2cccc(C(F)(F)F)c2)c(-c2cc(-c3ccccc3)n(CCN[C@@H]3CCNC3)n2)c1`, for which the inhibition result (in the assay filed under Homo sapiens [1]; in [2]; in the assay with RPMI-8226 [6]; with RPMI-8226 [7]; in assay [9]; in the assay listed under Homo sapiens [10]) was “Active” throughout. Also, the inhibition result (in [3]; in the assay filed under Homo sapiens [4]; in the assay on RPMI-8226 [8]) was “inactive” throughout. Also, the IC50 (with NCI-H358; in assay [5]) was 7 µM each time.
